# MrgX1 PAM: positive allosteric modulators of MrgX1, primary screen, HEK293 cells, Fluo-4 calcium flux; FDSS; stronger effect = higher value; B-score at 10 µM; hit rate 0.63% among 310,000;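 active = plate-corrected calcium response at least 3 library SD above typical, normal starting fluorescence, not activating the receptor alone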;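 also: compound read alongside a low EC10 to EC30 dose of BAM8-22 agonist; peak minus trough fluorescence over baseline measured at the second addition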
# MrgX1 agonist: agonists of human MrgX1 receptor, primary screen, HEK293 cells, Fluo-4 calcium flux; hit rate 0.44% among 310,000; Fluo-4 calcium fluorescence, agonist mode; stronger effect = higher value; B-score at 10 µM;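 active = calcium response B-score plate-corrected fluorescence ratio at least 3 library SD, with starting fluorescence B-score inside 5 SD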
#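 System – MrgX1-expressing HEK293 cells · Incubation – cells plated overnight, dye loaded 0.5 h 37 °C, 0.5 h room temperature · Technique – kinetic Fluo-4 NW fluorescence of intracellular calcium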
# RGS4 block: RGS4 inhibitors, primary screen, cell-based, HEK293 M3R inducible RGS4, calcium flux; Regulator of G-protein signaling 4 (Homo sapiens), P49798; Fluo-4 calcium flux; stronger effect = higher value; triggered by carbachol at its EC20; B-score at 10 µM; hit rate 0.45% among 310,000; AID 463165, 2010;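 active = B-score, a plate-corrected calcium signal, over three deviations above library mean, with baseline fluorescence within five deviations of library mean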;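 also: RGS4 expression induced by doxycycline in cells with stable M3 receptor; B-score is computed from the integrated fluorescence ratio over baseline after carbachol; higher B-score means a larger calcium signal and so more RGS4 inhibition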
# Target sequence (P49798 whole entry, looked up): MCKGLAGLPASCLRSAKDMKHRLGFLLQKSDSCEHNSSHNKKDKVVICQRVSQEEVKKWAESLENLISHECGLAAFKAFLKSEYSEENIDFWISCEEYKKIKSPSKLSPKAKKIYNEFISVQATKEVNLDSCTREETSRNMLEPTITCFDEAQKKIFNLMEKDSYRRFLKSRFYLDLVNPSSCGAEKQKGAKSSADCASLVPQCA
# MrgX1 antag: antagonists of human MrgX1 receptor, primary screen, HEK293 cells, Fluo-4 calcium flux; Mas-related G-protein coupled receptor member X1 (Homo sapiens), Q96LB2; BAM8-22 antagonism; stronger effect = lower value; B-score at 10 µM; hit rate 1.3% among 310,000; AID 588676, 2011;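 active = calcium-response B-score plate-corrected more than 3 library SD below zero, starting fluorescence within 5 deviations, no agonist response on first addition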;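 also: peak minus trough fluorescence over baseline after final BAM8-22 challenge near maximal dose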
# RGS4 pot: RGS4 potentiators or activators, primary screen, cell-based, HEK293 M3R inducible RGS4, calcium flux. carbachol calcium flux Fluo4; stronger effect = lower value. B-score at 10 µM. hit rate 0.92% among 310,000;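 active = B-score of the integrated calcium signal more than 4 SD below the library mean, with starting fluorescence not abnormally high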;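 also: negative B-score means reduced calcium response which marks RGS4 activation or potentiation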
#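 System – HEK293 FlpIn-TREx cells, stable M3R, doxycycline-inducible RGS4 · Reagent – ECmax carbachol challenge · Times – compound preincubation 20 min at room temperature before agonist · Technique – Fluo4 fluorescence kinetic imaging of calcium · Measure – B score of integrated Fluo4 ratio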
# Hits are given with their value; - = inactive; . = not tested or not shown. This is a sample that favours compounds with a hit; in the whole collection about 3.5% have one here.
SMILES,MrgX1 PAM,MrgX1 agonist,RGS4 block,MrgX1 antag,RGS4 pot
O=C(/C=C/c1cccs1)NC(=S)NNC(=O)Cc1cccs1,-,48,-,-,-
CCOC(=O)C1CCN(C(=O)Cn2nc(C)n3cccc3c2=O)CC1,-,-,-,-,-
O=C(NCc1ccncc1)/C(=N/O)c1ccccc1,-,-,-,-5.7,-
CCn1cc(S(=O)(=O)N2CCCC2)cn1,-,-,-,-,-
COc1ccc(N2C(=O)C(CC(N)=O)N(NC(=O)CCc3ccccc3)C2=O)cc1 (configuration not stated),-,-,-,-,-
CC(OC(=O)c1ccc(-c2ccc([N+](=O)[O-])cc2)o1)C(=O)NC(N)=O (configuration not stated),-,-,-,-,-
Cc1cccc(NC(=O)COC(=O)c2cccc3c2C(=O)c2ccccc2C3=O)c1C,-,-,-,-,-7.2
COc1cc(/C=N/NC(=O)c2ccccn2)ccc1OC(=O)c1ccccc1Br,-,-,-,-,-8.12
CN1CCN(/N=C/c2ccc(N(c3ccccc3)c3ccccc3)cc2)CC1,-,-,-,-,-7.8
CCn1c(O)c(/C=N/N=C/c2ccccc2)c2ccc(C3=NNC(=O)CC3)cc21,-,-,-,-4.8,-
N#C/C(=C\c1cccs1)Sc1nc2ccccc2s1,-,-,-,-5.3,-
CC(C)CC(NC(=O)c1ccccc1)C(=O)N/N=C/c1ccco1 (configuration not stated),-,30,-,-,-
O=C(COc1ccc(Cl)cc1Cl)NNC(=S)NCc1ccco1,13,-,-,-,-7.1
CCN1CCN(C(=O)CN(c2cc(OC)ccc2OC)S(C)(=O)=O)CC1,-,-,-,-,-
Nc1ccc(/C=C/C(=O)c2ccco2)cc1,-,50,-,-,-
COc1ccc(C(CC(=O)c2ccc(C)cc2)Nc2ccc([N+](=O)[O-])cc2)cc1 (configuration not stated),-,-,-,-,-
O=C(NCCc1ccc(F)cc1)C(=O)NCC1CCCN1S(=O)(=O)c1cccs1 (configuration not stated),-,-,-,-,-7.2
C=CCn1c(C)cc(C(=O)CN2NS(=O)(=O)c3ccccc3C2=O)c1C,7.1,-,-,-,-
NC(=S)NN=C(Cc1ccccc1)Cc1ccccc1,-,-,-,-,-
CCOc1ccc(-c2noc(CCCC(=O)NCC3CCCO3)n2)cc1OC (configuration not stated),-,-,-,-,-
CCCCOC(=O)C(NC(=O)c1ccccc1)=C(C)C,-,-,-,-,-
CC1CN(c2cc(-c3ccccc3)c3ccccc3n2)CC(C)O1 (configuration not stated),-,-,-,-,-
O=C(N/N=C/c1ccc(OC(F)F)cc1)c1ccc(Br)cc1,-,-,-,-5.3,-
Cc1ccc(S(=O)(=O)N2CCC(=O)N(C(COCc3ccc(Cl)c(Cl)c3)Cc3ccccc3)CC2)cc1 (configuration not stated),-,-,-,-6.13,-
O=[N+]([O-])c1ccc(OCC(O)CN(C2CCCCC2)C2CCCCC2)cc1 (configuration not stated),-,-,-,-,-
SMILES,MrgX1 PAM,MrgX1 agonist,RGS4 block,MrgX1 antag,RGS4 pot
Cc1cc(-c2ccccc2)nc2cc(C(=O)N(Cc3ccccc3)Cc3ccccc3)nn12,-,-,-,-,-7.9
COc1ccc(Oc2ccc(/C=C/C(=O)c3ccc(O)cc3)cc2[N+](=O)[O-])cc1,-,-,-,-5.4,-
Cc1ccc(NC(=S)Nc2ccc(S(=O)(=O)N3CCOCC3)cc2)cc1S(=O)(=O)N1CCOCC1,-,-,-,-,-
CC(=O)n1cc(N(C(=O)CCl)c2ccc(C)cc2)c2ccccc21,-,-,-,-,-7.2
CCC(=O)Nc1cc(=O)[nH]c2nc(-c3ccc(Cl)cc3)nn12,-,-,-,-,-
CCN1CCN(C(=O)c2ccc(Sc3ccccc3Cl)c([N+](=O)[O-])c2)CC1,-,-,-,-,-
